Test results reported in ChEMBL document CHEMBL2321760, “Design, synthesis, and biological evaluation of a series of benzo[de][1,7]naphthyridin-7(8H)-ones bearing a functionalized longer chain appendage as novel PARP1 inhibitors” (J Med Chem, 2013).
The source made the active and inactive calls. The rule behind the calls is not given here.

Experiments:
[1] = Cytotoxicity against Chinese hamster V79 cells expressing wild type BRCA2 assessed as growth inhibition; assay type: cell-based, Cricetulus griseus
Summary of the method: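 V79 (wild-type Chinese hamster lung fibroblasts) grown in RPMI-1640 with 10% FBS, 37 °C, 5% CO2. Six concentrations per test. CC50 is the concentration reducing proliferation and growth by 50%, calculated by Logit method from at least three independent tests.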

[2] = Cytotoxicity against Chinese hamster BRCA2-deficient VC8 cells assessed as growth inhibition; assay type: cell-based; conditions: Cricetulus griseus, V-C8
Summary of the method: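 V-C8 (BRCA2-deficient Chinese hamster lung fibroblasts) grown in F12 with 10% FBS, 37 °C, 5% CO2. Six concentrations per test. CC50 is the concentration reducing proliferation and growth by 50%, calculated by Logit method from at least three independent tests.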

[3] = target: Poly [ADP-ribose] polymerase 1 (Homo sapiens, UniProt P09874); assay: Inhibition of human recombinant PARP1 after 1 hr by ELISA
Chain of Poly [ADP-ribose] polymerase 1 (P09874 whole entry): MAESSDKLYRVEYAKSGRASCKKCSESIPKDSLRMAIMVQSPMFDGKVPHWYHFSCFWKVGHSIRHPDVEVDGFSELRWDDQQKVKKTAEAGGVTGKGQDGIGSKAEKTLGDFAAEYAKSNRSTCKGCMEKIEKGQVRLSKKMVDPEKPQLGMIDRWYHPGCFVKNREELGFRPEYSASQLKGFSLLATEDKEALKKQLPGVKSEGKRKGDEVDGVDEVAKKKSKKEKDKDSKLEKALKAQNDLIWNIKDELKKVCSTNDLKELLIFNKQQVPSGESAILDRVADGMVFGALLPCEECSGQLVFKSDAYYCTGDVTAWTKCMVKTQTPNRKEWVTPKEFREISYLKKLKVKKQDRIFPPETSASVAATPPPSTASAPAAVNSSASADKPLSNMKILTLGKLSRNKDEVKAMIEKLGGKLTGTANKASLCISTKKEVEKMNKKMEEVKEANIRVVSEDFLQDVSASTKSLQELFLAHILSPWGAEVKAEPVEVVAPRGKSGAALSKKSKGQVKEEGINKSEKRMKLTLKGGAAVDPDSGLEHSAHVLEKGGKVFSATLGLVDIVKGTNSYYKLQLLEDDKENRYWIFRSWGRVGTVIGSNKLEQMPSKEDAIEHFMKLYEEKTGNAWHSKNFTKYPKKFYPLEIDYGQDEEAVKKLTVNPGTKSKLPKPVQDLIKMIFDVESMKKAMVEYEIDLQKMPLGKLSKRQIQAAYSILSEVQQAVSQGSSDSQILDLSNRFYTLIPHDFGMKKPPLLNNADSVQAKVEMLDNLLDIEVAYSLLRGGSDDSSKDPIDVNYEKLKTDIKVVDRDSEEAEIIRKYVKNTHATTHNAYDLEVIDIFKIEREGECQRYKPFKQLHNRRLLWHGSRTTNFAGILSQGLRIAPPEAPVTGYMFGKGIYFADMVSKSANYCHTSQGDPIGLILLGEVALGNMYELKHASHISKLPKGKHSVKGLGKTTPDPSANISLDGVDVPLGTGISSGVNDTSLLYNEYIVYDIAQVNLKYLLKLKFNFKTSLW

[4] = Cytotoxicity against human BRCA1-deficient MDA-MB-436 cells assessed as growth inhibition; assay type: cell-based
Summary of the method: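 Proliferation assay in BRCA1-mutant human breast cancer MDA-MB-436 cells. Six concentrations per test. CC50 calculated by Logit method from at least three independent tests.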

SK-OV-3 [5] = assay: Potentiation of temozolomide-induced cytotoxicity in human SKOV3 cells assessed as reduction in temozolomide IC50 at 1 uM after 7 days by sulforhodamine B assay; assay type: functional
Summary of the method: (§1)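 SKOV3 cells in DMEM with 10% FBS were given gradient concentrations of temozolomide, alone or with compound at 0.5 or 1.0 µM, for 7 days. Cytotoxicity read by sulforhodamine B. Temozolomide IC50 reported as mean ± SD, n=3.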

[6] = Ratio of CC50 for Chinese hamster BRCA2-deficient VC8 cells to IC50 for human recombinant PARP1
SK-OV-3 [7] = assay: Potentiation of temozolomide-induced cytotoxicity in human SKOV3 cells assessed as reduction in temozolomide IC50 at 0.5 uM after 7 days by sulforhodamine B assay; assay type: functional; summary of the method: as §1
[8] = target: Poly [ADP-ribose] polymerase 1 (Cricetulus griseus) (UniProt Q9R152); assay: Inhibition of PARP1 in Chinese hamster BRCA2-deficient VC8 cells assessed as impairment of cell cycle progression at 0.5 uM after 24 hrs by propidium iodide staining-based FACS flow cytometric analysis
Chain of Poly [ADP-ribose] polymerase 1 (Cricetulus griseus) (Q9R152 whole entry): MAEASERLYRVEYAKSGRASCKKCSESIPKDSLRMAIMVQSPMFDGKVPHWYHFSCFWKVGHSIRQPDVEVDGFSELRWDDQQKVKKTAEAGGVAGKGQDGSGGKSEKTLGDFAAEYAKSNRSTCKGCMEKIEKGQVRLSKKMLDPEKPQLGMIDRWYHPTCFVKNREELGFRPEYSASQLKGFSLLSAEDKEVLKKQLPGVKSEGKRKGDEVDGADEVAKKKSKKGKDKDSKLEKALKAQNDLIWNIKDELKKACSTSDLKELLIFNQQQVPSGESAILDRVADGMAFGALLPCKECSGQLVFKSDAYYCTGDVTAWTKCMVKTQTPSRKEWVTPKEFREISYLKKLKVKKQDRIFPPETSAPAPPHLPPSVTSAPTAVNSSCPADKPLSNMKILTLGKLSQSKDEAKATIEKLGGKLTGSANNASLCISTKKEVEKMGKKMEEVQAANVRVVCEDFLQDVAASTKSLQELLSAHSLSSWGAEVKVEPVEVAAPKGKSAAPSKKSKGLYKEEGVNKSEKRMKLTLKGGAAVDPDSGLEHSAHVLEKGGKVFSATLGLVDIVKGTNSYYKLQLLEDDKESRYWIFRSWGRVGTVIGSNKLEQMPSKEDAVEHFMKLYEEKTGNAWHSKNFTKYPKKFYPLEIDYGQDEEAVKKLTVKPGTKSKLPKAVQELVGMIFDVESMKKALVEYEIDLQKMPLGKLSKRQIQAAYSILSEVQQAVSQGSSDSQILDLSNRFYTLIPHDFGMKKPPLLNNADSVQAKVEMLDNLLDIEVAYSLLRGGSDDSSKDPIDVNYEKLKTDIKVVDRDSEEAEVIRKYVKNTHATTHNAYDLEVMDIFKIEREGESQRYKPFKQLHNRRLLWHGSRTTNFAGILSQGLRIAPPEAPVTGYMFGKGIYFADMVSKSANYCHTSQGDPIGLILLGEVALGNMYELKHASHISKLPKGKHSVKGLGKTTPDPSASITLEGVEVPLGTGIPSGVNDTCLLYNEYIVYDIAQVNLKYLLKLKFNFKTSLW
Summary of the method: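 BRCA2-deficient V-C8 cells treated with compound at 0.5 µM, 37 °C, 24 h. Cells then harvested, fixed and stained with 10 µg/mL propidium iodide. Cell-cycle distribution read by flow cytometry, at least 10,000 events per sample.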

PARP 1, 2 and 3 = PARP 1, 2 and 3 (Homo sapiens, UniProt P09874+Q9Y6F1+Q9UGN5); assay: Inhibition of PARP1/PARP2 in human SKOV3 cells assessed as reduction in H2O2-induced PARylation incubated for 4 hrs prior to H2O2 treatment; assay type: cell-based; conditions: sk-ov-3
hERG (KCNH2) = hERG (KCNH2) (Homo sapiens, UniProt Q12809); assay: Inhibition of human ERG at 5 uM relative to control
Chain of hERG (KCNH2) (Q12809 whole entry): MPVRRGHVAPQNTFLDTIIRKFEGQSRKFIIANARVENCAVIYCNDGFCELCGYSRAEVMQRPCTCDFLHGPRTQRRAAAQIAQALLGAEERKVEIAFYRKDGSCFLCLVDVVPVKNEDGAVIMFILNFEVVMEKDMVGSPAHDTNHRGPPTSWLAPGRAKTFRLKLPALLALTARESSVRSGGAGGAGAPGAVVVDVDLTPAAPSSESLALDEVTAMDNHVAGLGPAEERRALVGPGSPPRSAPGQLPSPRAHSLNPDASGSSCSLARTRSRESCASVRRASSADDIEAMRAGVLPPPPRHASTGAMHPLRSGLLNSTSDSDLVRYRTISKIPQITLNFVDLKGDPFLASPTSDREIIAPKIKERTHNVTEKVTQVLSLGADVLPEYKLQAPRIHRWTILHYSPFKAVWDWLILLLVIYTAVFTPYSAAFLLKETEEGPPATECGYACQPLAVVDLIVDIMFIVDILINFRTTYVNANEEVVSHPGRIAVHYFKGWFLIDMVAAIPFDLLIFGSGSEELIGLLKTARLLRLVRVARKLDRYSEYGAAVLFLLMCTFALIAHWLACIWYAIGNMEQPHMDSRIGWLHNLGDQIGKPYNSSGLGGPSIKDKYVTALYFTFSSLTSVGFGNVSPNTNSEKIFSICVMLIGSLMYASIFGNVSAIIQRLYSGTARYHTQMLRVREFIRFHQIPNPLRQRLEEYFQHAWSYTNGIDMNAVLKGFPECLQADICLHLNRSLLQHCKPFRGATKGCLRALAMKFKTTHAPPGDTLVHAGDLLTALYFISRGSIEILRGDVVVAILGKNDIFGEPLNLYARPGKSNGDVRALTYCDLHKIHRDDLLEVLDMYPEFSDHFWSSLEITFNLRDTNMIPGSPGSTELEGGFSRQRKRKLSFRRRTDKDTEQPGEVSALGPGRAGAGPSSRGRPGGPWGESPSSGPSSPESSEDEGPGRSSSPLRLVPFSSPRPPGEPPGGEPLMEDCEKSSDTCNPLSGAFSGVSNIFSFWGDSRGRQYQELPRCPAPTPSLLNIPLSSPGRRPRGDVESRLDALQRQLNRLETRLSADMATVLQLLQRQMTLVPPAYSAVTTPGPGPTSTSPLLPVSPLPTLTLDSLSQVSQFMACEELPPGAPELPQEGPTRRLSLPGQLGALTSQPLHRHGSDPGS

[9] = (§2) Oral bioavailability in rat at 20 mg/kg; assay type: ADME, organism-based; conditions: in vivo
Summary of the method: (§3)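 Rat oral PK, 20 mg/kg po. Vehicle DMSO, Tween 80, normal saline. Cmax, Tmax, AUC0-∞ and oral bioavailability F taken from plasma concentration-time curves. Values are the average of three runs.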

[10] = (§4) AUC (0 to infinity) in rat at 20 mg/kg, po; assay type: ADME, organism-based, Plasma; set-up: time infinity, dose 20 mg/kg, route oral; conditions: plasma; summary of the method: as §3
[11] = Tmax in rat at 20 mg/kg, po; assay type: ADME, organism-based; set-up: dose 20 mg/kg, route oral; conditions: in vivo; summary of the method: as §3
[12] = Cmax in rat at 20 mg/kg, po; assay type: ADME, organism-based; set-up: dose 20 mg/kg, route oral; conditions: in vivo; summary of the method: as §3
[13] = Half life in rat at 10 mg/kg, iv; assay type: ADME, organism-based; set-up: dose 10 mg/kg, route intravenous; conditions: in vivo
Summary of the method: (§5)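 Rat intravenous PK, 10 mg/kg iv. Vehicle DMSO, Tween 80, normal saline. Clearance, Vss and half-life derived from plasma concentration-time data. Values are the average of three runs.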

[14] = Volume of distribution at steady state in rat at 10 mg/kg, iv; assay type: ADME, organism-based; set-up: dose 10 mg/kg, route intravenous; conditions: in vivo, read-out: Vdss; summary of the method: as §5
[15] = (§6) Clearance in rat at 10 mg/kg, iv; assay type: ADME, organism-based; set-up: dose 10 mg/kg, route intravenous; conditions: in vivo; summary of the method: as §5
[16] = Ratio of AZD2281 CC50 to compound CC50 for human BRCA1-deficient MDA-MB-436 cells; assay type: ADME
[17] = Ratio of AZD2281 CC50 to compound CC50 for Chinese hamster BRCA2-deficient VC8 cells; assay type: ADME, cell-based, Cricetulus griseus
Rattus norvegicus [18] = assay: as §2; assay type: ADME, organism-based; conditions: in vivo; summary of the method: as §3
Rattus norvegicus [19] = assay: as §4; assay type: ADME, organism-based, Plasma; set-up: time infinity, dose 20 mg/kg, route oral; conditions: in vivo; summary of the method: as §3
Rattus norvegicus [20] = assay: as §6; assay type: ADME, organism-based; set-up: dose 10 mg/kg, route intravenous; conditions: in vivo; summary of the method: as §5

Row | IC50 [3] | SMILES | CC50 [1] | CC50 [2] | other results
1 | 83.9 nM | O=C(NC1CC(=O)c2ccccc21)c1cc(Cc2n[nH]c(=O)c3ccccc23)ccc1F (stereo not drawn) | > 10000 nM | > 10000 nM | –
2 | 86.3 nM | O=C(NC1CNC(=O)c2ccccc21)c1cc(Cc2n[nH]c(=O)c3ccccc23)ccc1F (stereo not drawn) | > 10000 nM | > 10000 nM | –
3 | 156 nM | O=C(c1cc(Cc2n[nH]c(=O)c3ccccc23)ccc1F)N1CCc2cccc3c2C1CNC3 (stereo not drawn) | > 10000 nM | > 10000 nM | –
4 | 76.6 nM | NC1CC2c3c(cccc31)CCN2C(=O)c1cc(Cc2n[nH]c(=O)c3ccccc23)ccc1F (stereo not drawn) | > 10000 nM | > 10000 nM | –
5 | 0.56 nM | O=C(c1cc(Cc2n[nH]c(=O)c3ccccc23)ccc1F)N1CCc2cccc3c2C1CC3F (stereo not drawn) | > 10000 nM | > 10000 nM | CC50 [4]: 4300 nM
6 | 8890 nM | COc1ccc(N2CCN(C(=O)CNC(=O)CCCN3CCc4cccc5c4C3CNC5=O)CC2)cc1 (stereo not drawn) | – | – | –
7 | > 10000 nM | O=C1NCC2c3c(cccc31)CCN2CC(=O)N1CCn2c(nnc2C(F)(F)F)C1 (stereo not drawn) | – | – | –
8 | 1.9 nM | O=C1NCC2c3c(cccc31)CCN2C(=O)C1CCN(C(=O)c2cc(Cc3n[nH]c(=O)c4ccccc34)ccc2F)CC1 (stereo not drawn) | > 10000 nM | > 1000 nM | CC50 [4]: 344 nM
9 | > 10000 nM | O=C(CN1CCc2cccc3c2C1CNC3=O)N[C@H](Cc1ccccc1)C(=O)N1CC=C(c2ccc(F)cc2)CC1 (stereo partly drawn) | – | – | –
10 | 210 nM | Cc1cc(Cc2ccc(F)c(C(=O)N3CCc4cccc5c4C3CNC5=O)c2)n[nH]c1=O (stereo not drawn) | – | – | –
11 | 1100 nM | O=C(CCN1CCc2cccc3c2C1CNC3=O)NCC(=O)N1CC=C(c2ccc(F)cc2)CC1 (stereo not drawn) | – | – | –
12 | 9350 nM | O=C1NCC2c3c(cccc31)CCN2CC(=O)N1CC2CCCNC2C1 (stereo not drawn) | – | – | –
13 | 36 nM | Cc1c(Cc2ccc(F)c(C(=O)N3CCc4cccc5c4C3CNC5=O)c2)n[nH]c(=O)c1C (stereo not drawn) | > 10000 nM | > 1000 nM | –
14 | 490 nM | O=C(CN1CCc2cccc3c2C1CNC3=O)N[C@@H](Cc1ccccc1)C(=O)N1CC=C(c2ccc(F)cc2)CC1 (stereo partly drawn) | – | – | –
15 | 0.31 nM | O=C1NCC2c3c(cccc31)CCN2C(=O)c1cc(Cc2n[nH]c(=O)c3ccccc23)ccc1F (stereo not drawn) | > 10000 nM | 96 nM | fold change (FC) (SK-OV-3 [5]): 10.6; Ratio CC50/IC50 [6]: 300; fold change (FC) (SK-OV-3 [7]): 9.3; inhibition [8]: Active; IC50 (PARP 1, 2 and 3): 66.1 nM; inhibition at 5 µM (hERG (KCNH2)): 17%; bioavailability [9]: 21%; AUC(0-inf) [10]: 1820 ng·h/mL; Tmax [11]: 25.2 min; Cmax [12]: 722 ng/mL; half-life [13]: 104 min; Vd [14]: 4.27 L/kg; clearance [15]: 38 mL/min/kg; Ratio [16]: 2; CC50 [4]: 23.3 nM
16 | 8520 nM | O=C(CCN1CCc2cccc3c2C1CNC3=O)NCC(=O)N1CCN(c2ncccn2)CC1 (stereo not drawn) | – | – | –
17 | 11.2 nM | CN(C(=O)c1cc(Cc2n[nH]c(=O)c3ccccc23)ccc1F)C1CC(=O)c2ccccc21 (stereo not drawn) | > 10000 nM | 4680 nM | –
18 | 387 nM | O=C1CC2c3c(cccc3N1)CCN2C(=O)c1cc(Cc2n[nH]c(=O)c3ccccc23)ccc1F (stereo not drawn) | > 10000 nM | > 10000 nM | –

Row | IC50 [3] | SMILES | CC50 [1] | CC50 [2] | other results
19 | 9380 nM | O=C1NCC2c3c(cccc31)CCN2CC(=O)N1CCC2CNCC21 (stereo not drawn) | – | – | –
20 | – | O=C(c1cc(Cc2n[nH]c(=O)c3ccccc23)ccc1F)N1CCN(C(=O)C2CC2)CC1 [OLAPARIB] | > 10000 nM | 201 nM | fold change (FC) (SK-OV-3 [5]): 10.4; fold change (FC) (SK-OV-3 [7]): 9.6; CC50 [4]: 43.2 nM
21 | 8800 nM | O=C1NCC2c3c(cccc31)CCN2CC(=O)N1C[C@H]2CNC[C@H]2C1 (stereo partly drawn) | – | – | –
22 | 86.2 nM | O=C(c1cc(Cc2n[nH]c(=O)c3ccccc23)ccc1F)N1CCc2cccc3c2C1CC3O (stereo not drawn) | > 10000 nM | > 10000 nM | –
23 | 146 nM | O=C(NC1CNC(=O)c2ccccc21)c1cccc(Cc2n[nH]c(=O)c3ccccc23)c1 (stereo not drawn) | > 10000 nM | > 10000 nM | –
24 | 210 nM | C[C@@H](NC(=O)CN1CCc2cccc3c2C1CNC3=O)C(=O)N1CC=C(c2ccc(F)cc2)CC1 (stereo partly drawn) | – | – | –
25 | 4.81 nM | O=C(N[C@@H]1C[C@H](O)c2ccccc21)c1cc(Cc2n[nH]c(=O)c3ccccc23)ccc1F (relative stereo) | 1490 nM | 418 nM | CC50 [4]: 4520 nM
26 | 1.8 nM | O=C1NCC2c3c(cccc31)CCN2C(=O)c1cc(Cc2n[nH]c(=O)c3c2CCCC3)ccc1F (stereo not drawn) | > 10000 nM | 114 nM | Ratio [17]: 2
27 | 45 nM | O=C1NCC2c3c(cccc31)CCN2C(=O)C1CCCN1C(=O)c1cc(Cc2n[nH]c(=O)c3ccccc23)ccc1F (stereo not drawn) | > 10000 nM | > 1000 nM | –
28 | 300 nM | COc1ccc(N2CCN(C(=O)CNC(=O)CN3CCc4cccc5c4C3CNC5=O)CC2)cc1 (stereo not drawn) | – | – | –
29 | 8960 nM | O=C(CCN1CCc2cccc3c2C1CNC3=O)NCC(=O)N1CCN(c2ccccc2F)CC1 (stereo not drawn) | – | – | –
30 | 1.39 nM | O=C(c1cc(Cc2n[nH]c(=O)c3ccccc23)ccc1F)N1Cc2cccc3c2C(C1)NCC3 (stereo not drawn) | > 10000 nM | 630 nM | CC50 [4]: 556 nM
31 | 19 nM | C[C@H](NC(=O)CN1CCc2cccc3c2C1CNC3=O)C(=O)N1CC=C(c2ccc(F)cc2)CC1 (stereo partly drawn) | – | – | –
32 | 8720 nM | COc1ccc(N2CCN(C(=O)CNC(=O)CCN3CCc4cccc5c4C3CNC5=O)CC2)cc1 (stereo not drawn) | – | – | –
33 | 0.57 nM | O=C(N[C@@H]1C[C@@H](O)c2ccccc21)c1cc(Cc2n[nH]c(=O)c3ccccc23)ccc1F (relative stereo) | 4260 nM | 2270 nM | CC50 [4]: 775 nM
34 | 3.46 nM | O=C1CC2c3c(cccc31)CCN2C(=O)c1cc(Cc2n[nH]c(=O)c3ccccc23)ccc1F (stereo not drawn) | > 10000 nM | 4.53 nM | fold change (FC) (SK-OV-3 [5]): 22.2; fold change (FC) (SK-OV-3 [7]): 19.5; inhibition [8]: Active; IC50 (PARP 1, 2 and 3): 0.49 nM; inhibition at 5 µM (hERG (KCNH2)): 34%; F (Rattus norvegicus [18]): 10%; AUC (Rattus norvegicus [19]): 980 ng·h/mL; Tmax [11]: 26.4 min; Cmax [12]: 116 ng/mL; half-life [13]: 66.6 min; Vd [14]: 4.56 L/kg; CL (Rattus norvegicus [20]): 128 mL/min/kg; Ratio [16]: 160; CC50 [4]: < 0.26 nM; Ratio [17]: 40
35 | 33 nM | O=C(NCC(=O)N1CCc2cccc3c2C1CNC3=O)c1cc(Cc2n[nH]c(=O)c3ccccc23)ccc1F (stereo not drawn) | > 10000 nM | > 1000 nM | –
